Here are results for two compounds from PMC4497517 (Proteins, 2009).

The target of experiment [1] is T1, cdk2/cyclin E complex (Homo sapiens, UniProt P24941). Put plainly: Phosphorylation of RNAPII CTD. The format is biochemical. The gist of the method: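 C81 cell lysate was fractionated on Superose 6 size exclusion, and cdk2 fractions 28–32 were pooled with test peptide (0.01, 0.1, 1, 10 μM). Cyclin E was immunoprecipitated overnight at 4°C (1 μg antibody, ~100 ng active cdk2/cyclin E), captured on protein A/G beads and washed. Kinase reaction: 20 μl, 1 hr, 37°C, GST-CTD substrate, (γ-32P) ATP. Products run on 4–20% Tris-glycine gel, dried, 32P bands counted by phosphorimager.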

Experiment [2] deals with cdk2 K178A. The settings on record: cited from earlier work.
Experiment [3] has as its system cdk2 R126A. The settings on record: alanine mutation experiment; cited from earlier work.
Experiment [4] has as its system cdk2 Y180A. Conditions: cited from earlier work.
In experiment [5] the test system is RNA polymerase II (RNAPII) serine 5. Conditions: by disrupting cdk2/cyclin E complex formation; cited from earlier work.
The target of experiment [6] is T1, cdk2/cyclin E complex. Conditions: cited from earlier work.
Experiment [7] relates to cdk2. The settings on record: cited from earlier work.

Entries after “also recorded” stand apart in the source; their conditions may differ. Where a SMILES comes first, the peptide text is derived from it.

A word on the IC50: it is the concentration needed to halve the response being measured. The low end stands for higher potency, the high end for lower potency. In the case of `CC(C)C[C@H](NC(=O)[C@H](C)NC(=O)[C@H](C)NC(=O)[C@@H](N)CC(C)C)C(=O)N[C@@H](CO)C(=O)O` [LAALS] (H-LAALS-OH), the IC50 in experiment [1] turned out to be 4.26 µM.

In the case of TAALS, the “Binding affinity to mutant” value in experiment [2] and in experiment [4] was “dramatic reduction in their binding affinity” throughout. For the same compound, the “Effect of R126A mutation on peptide binding” value in experiment [3] is reported as “does not participate significantly in the peptide binding; also recorded: does not affect the binding of peptide TAALS”. For the same compound, the “Inhibition of phosphorylation of serine 5 of RNAPII” value in experiment [5] was “inhibits the phosphorylation of serine 5 of RNA polymerase II (RNAPII)”. Besides, the “Disruption of cdk2/cyclin E complex” value in experiment [6] is reported as “disrupts the cdk2/cyclin E complex; also recorded: succeeded in partially breaking the cdk2/cyclin E complex”. In addition, in experiment [7], the “Interaction with cdk2” value was “interacts directly with cdk2”.
